# Measured values from different studies.
# Target: Serine/threonine-protein kinase BRSK2 (BRSK2, Homo sapiens, UniProt Q8IWQ3)
# One construct used (Q8IWQ3 1-736): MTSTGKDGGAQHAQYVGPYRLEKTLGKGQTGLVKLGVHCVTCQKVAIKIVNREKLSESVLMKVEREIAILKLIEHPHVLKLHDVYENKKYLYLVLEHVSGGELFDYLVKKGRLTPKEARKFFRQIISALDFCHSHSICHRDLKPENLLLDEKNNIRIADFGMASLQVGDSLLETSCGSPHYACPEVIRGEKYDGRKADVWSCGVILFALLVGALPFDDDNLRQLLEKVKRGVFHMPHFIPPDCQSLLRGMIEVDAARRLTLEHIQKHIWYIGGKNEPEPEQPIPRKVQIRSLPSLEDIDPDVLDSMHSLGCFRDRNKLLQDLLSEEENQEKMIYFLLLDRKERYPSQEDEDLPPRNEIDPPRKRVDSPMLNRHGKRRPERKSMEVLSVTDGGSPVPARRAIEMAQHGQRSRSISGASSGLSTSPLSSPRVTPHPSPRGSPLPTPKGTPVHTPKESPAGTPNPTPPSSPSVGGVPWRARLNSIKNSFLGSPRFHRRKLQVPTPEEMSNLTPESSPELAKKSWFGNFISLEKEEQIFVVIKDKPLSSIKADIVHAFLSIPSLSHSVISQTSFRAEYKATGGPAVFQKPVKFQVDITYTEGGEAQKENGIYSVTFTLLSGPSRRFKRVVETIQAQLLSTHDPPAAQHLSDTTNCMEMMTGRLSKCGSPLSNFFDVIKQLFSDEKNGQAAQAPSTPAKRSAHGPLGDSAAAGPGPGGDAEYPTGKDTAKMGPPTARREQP
SMILES,read-out,mode,technique,concentration,endpoint,value
COc1cc(Nc2ncc(F)c(Nc3ccc4c(n3)NC(=O)C(C)(C)O4)n2)cc(OC)c1OC,binding,,competition with immobilised ligand,10 µM,inhibition,0%
O=c1[nH]c2ccccc2n1C1CCN(Cc2ccc(-c3[nH]c4cc5ncnc5cc4nc3-c3ccccc3)cc2)CC1,cell-free assay,,,0.5 µM,remaining signal,106%
COc1ncccc1-c1cnn2ccc(N3CCN(C(=O)OC(C)C)CC3)nc12,binding,,competition with immobilised ligand,1 µM,remaining binding,82%
CC(C)(C)c1cc(C=C(C#N)C#N)cc(Br)c1O,enzyme activity,inhibitor,,0.5 µM,remaining activity,94.5%
N#CC1(c2ccccn2)CCN(Cc2cc(C(=O)O)c(=O)n3ccccc23)CC1,cell-free assay,,competition with immobilised ligand,1 µM,remaining binding,100%
Nc1ncc(-c2nc(N3CCOCC3)nc(N3CCOCC3)n2)c(C(F)F)n1,binding,,competition with immobilised ligand,10 µM,remaining binding,92%
Cn1cncc1[C@@](O)(COc1ccc(C#N)cc1-c1ccc(OC(F)(F)F)cc1)c1ccc(C#N)cc1,cell-free assay,,competition with immobilised ligand,1 µM,remaining binding,100%
Cc1nn(C)cc1-c1nc2c(N3CCN(Cc4ccc(Cl)cc4)CC3)c(Cl)cnc2[nH]1,binding,,competition with immobilised ligand,1 µM,remaining binding,100%
